Results reported in ChEMBL document CHEMBL1128603, “Novel deltorphin heptapeptide analogs with potent delta agonist, delta antagonist, or mixed mu antagonist/delta agonist properties” (J Med Chem, 1995).
Starred links: 1 amine or outer side, 2 acyl side, 3 side chain; linkers in the order of their positions; H or OH if unused. Non-standard residues stand in square brackets, D forms with d. Residues, ends and D or L forms follow the SMILES beside them. X1 = CSCC[C@H](CN([C@@H](Cc1ccccc1)C(=O)[*:2])[*:1])N[*:3]; Tle = CC(C)(C)[C@H](N)C(=O)O; NBuGly = CCCCNCC(=O)O

Columns and labels:
[1] = target: Delta-type opioid receptor (Rattus norvegicus, UniProt P33533); test: Inhibition of [3H]-DADLE binding to rat brain delta receptor
Outline: (§1)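 Crude rat brain synaptosomal fraction (600 μg protein/mL) in 50 mM Tris-HCl pH 7.4 with BSA, bacitracin, bestatin and soybean trypsin inhibitor. Radioligand [3H]DAGO (μ) or [3H]DADLE (δ) at 2 nM. The δ assay also held 2.6 μM [Nα-MePhe3,D-Pro4]morphiceptin to block μ sites. Nonspecific binding with 1 μM unlabeled ligand. Incubated 60 min at 25 °C, filtered on PEI-soaked GF/B, counted by scintillation. Ki from IC50 by Cheng-Prusoff; mean of three.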

[2] = IC50 ratio measured as the IC50 values of GPI to that of MVD.; type: functional
[3] = organism: Cavia porcellus; test: In vitro inhibitory concentration against electrically induced contraction of guinea pig ileum (GPI); type: functional
Outline: (§2)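 Electrically stimulated isolated tissue: longitudinal muscle strips of Hartley guinea pig ileum (250-300 g) for GPI, vas deferens of male ddY mouse (25-35 g) for MVD. IC50 read from log dose-response curves of contraction inhibition.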

[4] = target: Opioid receptors; mu & delta (Rattus norvegicus) (UniProt P33533+P33535); test: Relative binding affinity for mu and delta opioid receptors; type: protein assay
[5] = target: Mu-type opioid receptor (Rattus norvegicus, UniProt P33535); test: Inhibition of [3H]DAGO binding to rat brain Opioid receptor mu 1; outline: as §1
[6] = target: Delta-type opioid receptor (Mus musculus) (UniProt P32300); test: Ratio of antagonistic activity against delta receptors in mouse vas deferens in presence and absence of delta agonist leu-enkephalin; type: functional
Outline: (§3)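 Agonist log dose-response curves were run with and without a fixed antagonist level. Ke was derived from the ratio of the IC50 values.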

[7] = organism: Mus musculus; test: In vitro inhibitory concentration against electrically induced contraction of mouse vas deferens (MVD); type: functional; outline: as §2
[8] = target: Delta-type opioid receptor (Mus musculus) (UniProt P32300); test: Ratio of antagonistic activity against delta receptors in mouse vas deferens in presence and absence of delta agonist DADLE; type: functional; outline: as §3
[9] = target: Delta-type opioid receptor (Mus musculus) (UniProt P32300); test: Ratio of antagonistic activity against delta receptors in mouse vas deferens in presence and absence of delta agonist deltorphin; type: functional; outline: as §3
[10] = target: Delta-type opioid receptor (Mus musculus) (UniProt P32300); test: Ratio of antagonistic activity against delta receptors in mouse vas deferens in presence and absence of delta agonist DL-II; type: functional; outline: as §3
[11] = target: Mu-type opioid receptor (Cavia porcellus) (UniProt P97266); test: Ratio of antagonistic activity against mu receptors in guinea pig ileum in presence and absence of mu agonist dermorphin; type: functional, tissue-based; outline: as §3
[12] = target: Mu-type opioid receptor (Cavia porcellus) (UniProt P97266); test: Ratio of antagonistic activity against mu receptors in guinea pig ileum in presence and absence of mu agonist DAGO; type: functional, tissue-based; outline: as §3
[13] = target: Delta-type opioid receptor (Mus musculus) (UniProt P32300); test: Ratio of antagonistic activity against delta receptors in mouse vas deferens in presence and absence of delta agonist DPDPE; type: functional; outline: as §3

Chain of Delta-type opioid receptor (P33533 whole entry): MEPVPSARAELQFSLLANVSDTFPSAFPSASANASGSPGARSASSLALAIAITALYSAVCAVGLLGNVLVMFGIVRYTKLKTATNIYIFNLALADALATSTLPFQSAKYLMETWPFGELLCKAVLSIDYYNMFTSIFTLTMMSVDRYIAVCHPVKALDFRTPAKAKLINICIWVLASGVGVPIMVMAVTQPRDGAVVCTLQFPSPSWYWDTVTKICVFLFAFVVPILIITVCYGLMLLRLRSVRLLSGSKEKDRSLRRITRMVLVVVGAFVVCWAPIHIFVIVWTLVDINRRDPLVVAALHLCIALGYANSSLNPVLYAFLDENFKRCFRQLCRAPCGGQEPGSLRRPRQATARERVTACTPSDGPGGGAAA
Chain of Opioid receptors; mu & delta (Rattus norvegicus) (P33533 whole entry, looked up): as the sequence (P33533 whole entry) above
Chain of Opioid receptors; mu & delta (Rattus norvegicus) (P33535 whole entry, looked up): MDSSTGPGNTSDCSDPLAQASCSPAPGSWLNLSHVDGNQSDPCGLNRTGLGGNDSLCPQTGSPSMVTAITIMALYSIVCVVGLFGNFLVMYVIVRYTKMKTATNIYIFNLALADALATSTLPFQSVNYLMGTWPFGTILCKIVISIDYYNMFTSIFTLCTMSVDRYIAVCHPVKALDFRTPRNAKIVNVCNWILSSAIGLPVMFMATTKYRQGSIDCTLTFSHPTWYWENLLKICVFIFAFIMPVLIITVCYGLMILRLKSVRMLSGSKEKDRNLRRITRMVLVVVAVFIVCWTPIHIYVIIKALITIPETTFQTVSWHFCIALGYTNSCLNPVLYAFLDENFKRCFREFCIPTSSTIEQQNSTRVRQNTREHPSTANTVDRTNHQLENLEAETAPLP
Chain of Mu-type opioid receptor (Cavia porcellus) (P97266 whole entry): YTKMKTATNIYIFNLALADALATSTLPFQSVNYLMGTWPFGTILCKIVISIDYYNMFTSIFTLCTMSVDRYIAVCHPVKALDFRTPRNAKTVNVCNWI
Chain of Mu-type opioid receptor (P33535 whole entry): as the sequence (P33535 whole entry, looked up) above
Chain of Delta-type opioid receptor (Mus musculus) (P32300 whole entry): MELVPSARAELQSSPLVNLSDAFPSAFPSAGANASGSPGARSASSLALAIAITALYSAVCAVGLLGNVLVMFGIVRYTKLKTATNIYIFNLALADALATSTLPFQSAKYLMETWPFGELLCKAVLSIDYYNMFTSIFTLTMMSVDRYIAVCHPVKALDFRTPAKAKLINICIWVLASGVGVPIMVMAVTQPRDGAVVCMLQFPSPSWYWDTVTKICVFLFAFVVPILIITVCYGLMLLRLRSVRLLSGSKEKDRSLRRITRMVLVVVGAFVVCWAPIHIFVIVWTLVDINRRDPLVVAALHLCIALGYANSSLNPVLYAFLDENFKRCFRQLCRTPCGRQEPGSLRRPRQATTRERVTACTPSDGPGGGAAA

Row | Compound | Ki [1] | Ratio [2] | IC50 ([3]; Cavia porcellus, Ileum) | Ki ratio [4] | Ki [5] | IC50 ([7]; Mus musculus) | also measured
1 | CSCC[C@H](NC(=O)[C@H](C)NC(=O)[C@H](Cc1c[nH]cn1)NC(=O)[C@H](Cc1ccccc1)NC(=O)[C@@H](CCSC)NC(=O)[C@@H](N)Cc1ccc(O)cc1)C(=O)N[C@@H](CC(=O)O)C(N)=O | 1.71 nM | 0.5 | 216 nM | 78 | 133 nM | 406 nM | Ke [6]: 721 nM; Ke [8]: 598 nM; Ke [9]: 632 nM
2 | CC[C@H](C)N(CC(=O)N[C@@H](CC(=O)O)C(N)=O)C(=O)[C@H](CC(C)C)NC(=O)[C@H](Cc1c[nH]cn1)NC(=O)[C@H](Cc1ccccc1)NC(=O)[C@@H](CCSC)NC(=O)[C@@H](N)Cc1ccc(O)cc1 (stereo in doubt; 6b) [listing 1 of 2 here] |  | 844 |  | 9690 |  |  | 
3 | CSCC[C@@H](NC(=O)[C@@H](N)Cc1ccc(O)cc1)C(=O)N[C@@H](Cc1ccccc1)C(=O)N[C@@H](Cc1c[nH]cn1)C(=O)N[C@@H](CC(C)C)C(=O)N[C@H](C(=O)N[C@@H](CC(=O)O)C(N)=O)C(C)(C)C | 0.46 nM | 254 | 325 nM | 589 | 271 nM | 1.28 nM | 
4 | CCCCN(CC(=O)N[C@@H](CC(=O)O)C(N)=O)C(=O)[C@H](CC(C)C)NC(=O)[C@H](Cc1cnc[nH]1)NC(=O)[C@H](Cc1ccccc1)NC[C@@H](CCSC)NC(=O)[C@@H](N)Cc1ccc(O)cc1 (H-[X1](Tyr)HL[NBuGly]D-NH2) | 1.89 nM |  |  |  | 143 nM |  | 
5 | CCCCN(CC(=O)N[C@@H](CC(=O)O)C(N)=O)C(=O)[C@H](CC(C)C)NC(=O)[C@H](Cc1c[nH]cn1)NC(=O)[C@H](Cc1ccccc1)NC(=O)[C@@H](CCSC)NC(=O)[C@@H](N)Cc1ccc(O)cc1 | 0.04 nM | 1030 | 578 nM | 18200 | 820 nM | 0.56 nM | 
6 | Oc1ccc2c3c1O[C@H]1c4[nH]c5ccccc5c4C[C@@]4(O)[C@@H](C2)N(CC2CC2)CC[C@]314 |  |  |  |  |  |  | Ke [10]: 0.67 nM; Ke [6]: 0.94 nM; Ke [11]: 151 nM; Ke [8]: 0.67 nM; Ke [9]: 0.65 nM; Ke [12]: 52.2 nM; Ke [13]: 0.65 nM
7 | CC[C@H](C)N(CC(=O)N[C@@H](CC(=O)O)C(N)=O)C(=O)[C@H](CC(C)C)NC(=O)[C@H](Cc1c[nH]cn1)NC(=O)[C@H](Cc1ccccc1)NC(=O)[C@@H](CCSC)NC(=O)[C@@H](N)Cc1ccc(O)cc1 (stereo in doubt; 6b) [listing 2 of 2 here] | 0.09 nM |  | 642 nM |  | 798 nM | 0.76 nM | 
8 | CSCC[C@@H](NC(=O)[C@@H](N)Cc1ccc(O)cc1)C(=O)N[C@@H](Cc1ccccc1)C(=O)N[C@@H](Cc1c[nH]cn1)C(=O)N[C@@H](CC(C)C)C(=O)N(CC(=O)N[C@@H](CC(=O)O)C(N)=O)CC(C)C | 0.85 nM | 1640 | 3870 nM | 68 | 58 nM | 2.36 nM | Ke [11]: 165 nM; Ke [12]: 138 nM
9 | CSCC[C@H](NC(=O)[C@H](CC(C)C)NC(=O)[C@H](Cc1cnc[nH]1)NC(=O)[C@H](Cc1ccccc1)NC(=O)[C@@H](CCSC)NC(=O)[C@@H](N)Cc1ccc(O)cc1)C(=O)N[C@@H](CC(=O)O)C(N)=O (H-Y[dM]FHLMD-NH2) | 0.19 nM |  | 632 nM |  | 219 nM | 0.93 nM | 
10 | CSCC[C@H](NC(=O)[C@@H](NC(=O)[C@H](Cc1c[nH]cn1)NC(=O)[C@H](Cc1ccccc1)NC(=O)[C@@H](CCSC)NC(=O)[C@@H](N)Cc1ccc(O)cc1)C(C)(C)C)C(=O)N[C@@H](CC(=O)O)C(N)=O | 9.45 nM | 0.5 | 1200 nM | 40 | 382 nM | 2430 nM | Ke [10]: 17.2 nM; Ke [6]: 18.4 nM; Ke [8]: 15.8 nM; Ke [9]: 16.1 nM; Ke [13]: 311 nM
11 | CC[C@H](C)N(CC(=O)N[C@@H](CC(=O)O)C(N)=O)C(=O)[C@H](CC(C)C)NC(=O)[C@H](Cc1c[nH]cn1)NC(=O)[C@H](Cc1ccccc1)NC(=O)[C@@H](CCSC)NC(=O)[C@@H](N)Cc1ccc(O)cc1 (stereo in doubt; 6a) [listing 1 of 2 here] |  | 777 |  | 8730 |  |  | 
12 | CCCCN(CC(=O)N[C@@H](CC(=O)O)C(N)=O)C(=O)[C@H](CC(C)C)NC(=O)[C@H](Cc1c[nH]cn1)NC(=O)[C@H](Cc1ccccc1)NC[C@@H](CCSC)NC(=O)[C@@H](N)Cc1ccc(O)cc1 (H-[X1](Tyr)HL[NBuGly]D-NH2) |  | 16 | 422 nM | 76 |  | 26 nM | 
13 | CCCCN(CC(=O)N[C@@H](CC(=O)O)C(N)=O)C(=O)[C@@H](NC(=O)[C@H](Cc1c[nH]cn1)NC(=O)[C@H](Cc1ccccc1)NC(=O)[C@@H](CCSC)NC(=O)[C@@H](N)Cc1ccc(O)cc1)C(C)(C)C | 12.4 nM | 0.9 | 1680 nM | 12 | 152 nM | 1910 nM | Ke [11]: 554 nM; Ke [12]: 520 nM
14 | CCCCN(CC(=O)N[C@@H](CC(=O)O)C(N)=O)C(=O)[C@@H](NC(=O)[C@H](Cc1cnc[nH]1)NC(=O)[C@H](Cc1ccccc1)NC[C@@H](CCSC)NC(=O)[C@@H](N)Cc1ccc(O)cc1)C(C)(C)C (H-[X1](Tyr)H[Tle][NBuGly]D-NH2) | 2.56 nM |  |  |  | 157 nM |  | 
15 | CC[C@H](C)N(CC(=O)N[C@@H](CC(=O)O)C(N)=O)C(=O)[C@H](CC(C)C)NC(=O)[C@H](Cc1c[nH]cn1)NC(=O)[C@H](Cc1ccccc1)NC(=O)[C@@H](CCSC)NC(=O)[C@@H](N)Cc1ccc(O)cc1 (stereo in doubt; 6a) [listing 2 of 2 here] | 0.1 nM |  |  |  | 856 nM |  | IC50 [3]: 684 nM; IC50 [7]: 0.88 nM
16 | CCCCN(CC(=O)N[C@@H](CC(=O)O)C(N)=O)C(=O)[C@@H](NC(=O)[C@H](Cc1c[nH]cn1)NC(=O)[C@H](Cc1ccccc1)NC[C@@H](CCSC)NC(=O)[C@@H](N)Cc1ccc(O)cc1)C(C)(C)C (H-[X1](Tyr)H[Tle][NBuGly]D-NH2) |  | 23 | 995 nM | 61 |  | 42 nM | 
